Results taken from ChEMBL document CHEMBL3046139, “Preparation and phytotoxicity of novel kaurane diterpene amides with potential use as herbicides” (J Agric Food Chem, 2008).
Activity calls are given as the source filed them.

What was measured:
Format in all cases: functional, organism-based
Lactuca sativa [1] = test: Stimulation of seed germination in Lactuca sativa cv. Grand Rapids (lettuce) at 0.1 uM measured 5 days post compound treatment
In short: (§1)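 Test solutions in deionized water, buffered with 10 mM MES and adjusted to pH 6.0-6.5 with NaOH. Concentrations below 10^-3 M made by dilution series. Osmotic pressure 30-38 mOsmolar. Petri dishes sealed with Parafilm and kept in the dark at 25 °C for 5 days, in triplicate. Seed counted as germinated when radicle was at least 0.2 mm. Radicle and shoot lengths measured by pachymeter with dishes held at 4 °C. Results given as percent difference from untreated control means. Student's t-test, P ≤ 0.05.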

Lactuca sativa [2] = test: Phytotoxicity in Lactuca sativa cv. Grand Rapids (lettuce) assessed as inhibition of shoot length at 1 mM measured 5 days post compound treatment; in short: as §1
Lactuca sativa [3] = test: Phytotoxicity in Lactuca sativa cv. Grand Rapids (lettuce) assessed as inhibition of radicle length at 1 mM measured 5 days post compound treatment; in short: as §1
Lactuca sativa [4] = test: Phytotoxicity in Lactuca sativa cv. Grand Rapids (lettuce) assessed as inhibition of seed germination at 1 mM measured 5 days post compound treatment; in short: as §1
Lactuca sativa [5] = test: Phytotoxicity in Lactuca sativa cv. Grand Rapids (lettuce) assessed as inhibition of seed germination at 10 uM measured 5 days post compound treatment; in short: as §1
Lactuca sativa [6] = test: Phytotoxicity in Lactuca sativa cv. Grand Rapids (lettuce) assessed as inhibition of seed germination at 0.1 uM measured 5 days post compound treatment; in short: as §1
Lactuca sativa [7] = test: Stimulation of seed germination in Lactuca sativa cv. Grand Rapids (lettuce) at 1 mM measured 5 days post compound treatment; in short: as §1
Lactuca sativa [8] = test: Stimulation of radicle growth in Lactuca sativa cv. Grand Rapids (lettuce) at 10 uM measured 5 days post compound treatment; in short: as §1
Lactuca sativa [9] = test: Stimulation of radicle growth in Lactuca sativa cv. Grand Rapids (lettuce) at 0.1 uM measured 5 days post compound treatment; in short: as §1
Lactuca sativa [10] = test: Stimulation of shoot growth in Lactuca sativa cv. Grand Rapids (lettuce) at 10 uM measured 5 days post compound treatment; in short: as §1
Lactuca sativa [11] = test: Stimulation of shoot growth in Lactuca sativa cv. Grand Rapids (lettuce) at 0.1 uM measured 5 days post compound treatment; in short: as §1

C=C1C[C@@]23CC[C@@H]4[C@](C)(C(=O)NCCCCN)CCC[C@@]4(C)C2=CC[C@@H]1C3
active: Activity (Lactuca sativa [1]) | inhibition (Lactuca sativa [2]) | inhibition (Lactuca sativa [3]) | inhibition (Lactuca sativa [4])

C=C1C[C@@]23CC[C@H]4[C@@](C)(CCC[C@@]4(C)C(=O)NCCCCN)[C@@H]2CC[C@@H]1C3
active: Activity (Lactuca sativa [1]) | inhibition (Lactuca sativa [2]) | inhibition (Lactuca sativa [3]) | inhibition (Lactuca sativa [4])

C=C1C[C@@]23CC[C@@H]4[C@](C)(C(=O)N5CCOCC5)CCC[C@@]4(C)C2=CC[C@@H]1C3
active: inhibition (Lactuca sativa [5]) | inhibition (Lactuca sativa [2]) | inhibition (Lactuca sativa [6]) | inhibition (Lactuca sativa [3]) | inhibition (Lactuca sativa [4])

C=C1C[C@]23C[C@@]1(O)CC[C@H]2[C@@]12C=C[C@H](O)[C@@](C)(C(=O)O1)[C@H]2[C@@H]3C(=O)O
active: Activity (Lactuca sativa [7])

C=C1C[C@@]23CC[C@H]4[C@@](C)(CCC[C@@]4(C)C(=O)NC4CCCCC4)[C@@H]2CC[C@@H]1C3
active: inhibition (Lactuca sativa [5]) | inhibition (Lactuca sativa [2]) | inhibition (Lactuca sativa [6]) | inhibition (Lactuca sativa [3]) | inhibition (Lactuca sativa [4])

C=C1C[C@@]23CC[C@@H]4[C@](C)(C(=O)NCCCCCC)CCC[C@@]4(C)C2=CC[C@@H]1C3
active: inhibition (Lactuca sativa [5]) | inhibition (Lactuca sativa [2]) | inhibition (Lactuca sativa [6]) | inhibition (Lactuca sativa [3]) | inhibition (Lactuca sativa [4])

C=C1C[C@@]23CC[C@H]4[C@@](C)(CCC[C@@]4(C)C(=O)N4CCOCC4)[C@@H]2CC[C@@H]1C3
active: inhibition (Lactuca sativa [5]) | inhibition (Lactuca sativa [2]) | inhibition (Lactuca sativa [6]) | inhibition (Lactuca sativa [3]) | inhibition (Lactuca sativa [4])

C=C1C[C@@]23CC[C@H]4[C@@](C)(CCC[C@@]4(C)C(=O)NCCN)[C@@H]2CC[C@@H]1C3
active: inhibition (Lactuca sativa [5]) | inhibition (Lactuca sativa [2]) | inhibition (Lactuca sativa [6]) | inhibition (Lactuca sativa [3]) | inhibition (Lactuca sativa [4])

C=C1C[C@@]23CC[C@H]4[C@@](C)(CCC[C@@]4(C)C(=O)N4CCNCC4)[C@@H]2CC[C@@H]1C3
active: inhibition (Lactuca sativa [5]) | Activity (Lactuca sativa [8]) | Activity (Lactuca sativa [9]) | Activity (Lactuca sativa [10]) | inhibition (Lactuca sativa [2]) | inhibition (Lactuca sativa [6]) | inhibition (Lactuca sativa [3]) | Activity (Lactuca sativa [11]) | inhibition (Lactuca sativa [4])

C=C1C[C@@]23CC[C@H]4[C@@](C)(CCC[C@@]4(C)C(=O)NCCCCCC)[C@@H]2CC[C@@H]1C3
active: inhibition (Lactuca sativa [5]) | inhibition (Lactuca sativa [2]) | inhibition (Lactuca sativa [6]) | inhibition (Lactuca sativa [3]) | inhibition (Lactuca sativa [4])

C=C1C[C@@]23CC[C@@H]4[C@](C)(C(=O)NCCCN)CCC[C@@]4(C)C2=CC[C@@H]1C3
active: inhibition (Lactuca sativa [5]) | inhibition (Lactuca sativa [2]) | inhibition (Lactuca sativa [6]) | inhibition (Lactuca sativa [3]) | inhibition (Lactuca sativa [4])

C=C1C[C@@]23CC[C@H]4[C@@](C)(CCC[C@@]4(C)C(=O)Nc4ccccc4)[C@@H]2CC[C@@H]1C3
active: inhibition (Lactuca sativa [5]) | inhibition (Lactuca sativa [2]) | inhibition (Lactuca sativa [6]) | inhibition (Lactuca sativa [3]) | inhibition (Lactuca sativa [4])

C=C1C[C@@]23CC[C@@H]4[C@](C)(C(=O)Nc5ccccc5)CCC[C@@]4(C)C2=CC[C@@H]1C3
active: inhibition (Lactuca sativa [5]) | inhibition (Lactuca sativa [2]) | inhibition (Lactuca sativa [6]) | inhibition (Lactuca sativa [3]) | inhibition (Lactuca sativa [4])

C=C1C[C@@]23CC[C@@H]4[C@](C)(C(=O)N5CCNCC5)CCC[C@@]4(C)C2=CC[C@@H]1C3
active: inhibition (Lactuca sativa [5]) | Activity (Lactuca sativa [8]) | Activity (Lactuca sativa [9]) | Activity (Lactuca sativa [10]) | inhibition (Lactuca sativa [2]) | inhibition (Lactuca sativa [6]) | inhibition (Lactuca sativa [3]) | Activity (Lactuca sativa [11]) | inhibition (Lactuca sativa [4])

C=C1C[C@@]23CC[C@@H]4[C@](C)(C(=O)NC5CCCCC5)CCC[C@@]4(C)C2=CC[C@@H]1C3
active: inhibition (Lactuca sativa [5]) | inhibition (Lactuca sativa [2]) | inhibition (Lactuca sativa [6]) | inhibition (Lactuca sativa [3]) | inhibition (Lactuca sativa [4])

C=C1C[C@@]23CC[C@@H]4[C@](C)(C(=O)NCCN)CCC[C@@]4(C)C2=CC[C@@H]1C3
active: inhibition (Lactuca sativa [5]) | inhibition (Lactuca sativa [2]) | inhibition (Lactuca sativa [6]) | inhibition (Lactuca sativa [3]) | inhibition (Lactuca sativa [4])

C=C1C[C@@]23CC[C@H]4[C@@](C)(CCC[C@@]4(C)C(=O)NCCCN)[C@@H]2CC[C@@H]1C3
active: inhibition (Lactuca sativa [5]) | inhibition (Lactuca sativa [2]) | inhibition (Lactuca sativa [6]) | inhibition (Lactuca sativa [3]) | inhibition (Lactuca sativa [4])
